Data reported in ChEMBL document CHEMBL2375304, “Synthesis and anticancer activity of novel 2-pyridyl hexahyrocyclooctathieno[2,3-d]pyrimidine derivatives” (2013).

Experiments:
Type in all cases: functional
OVCAR-5 = assay: Growth inhibition of human OVCAR5 cells at 10^-5 M after 48 hrs by Sulforhodamine B assay relative to control; conditions: OVCAR-5, 48 h, read-out: GI
Procedure, shortened: (§1)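 Single-dose primary screen at 10⁻⁵ M across 49 lines. Cells were plated 24 h beforehand, with a TCA-fixed time-zero plate, then exposed 48 h at 37 °C, 5% CO2. Cells were fixed with cold TCA, stained with SRB and read at 515 nm. Percent growth was calculated against time-zero and untreated-control absorbances.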

OVCAR-3 = assay: Growth inhibition of human OVCAR3 cells at 10^-5 M after 48 hrs by Sulforhodamine B assay relative to control; conditions: OVCAR-3, 48 h, read-out: GI; procedure, shortened: as §1
DU-145 = assay: Growth inhibition of human DU145 cells at 10^-5 M after 48 hrs by Sulforhodamine B assay relative to control; conditions: DU-145, 48 h, read-out: GI
Procedure, shortened: (§2)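 Single-dose screen at 10⁻⁵ M. Cells are preincubated 24 h at 37 °C in 5% CO2, then exposed to the compound, diluted from a DMSO stock into medium with gentamicin, for 48 h. Adherent cells are fixed with cold TCA (final 10%) and suspension cells with TCA (final 16%). Cells are stained with 0.4% SRB in 1% acetic acid and bound dye is read at 515 nm. Percent growth inhibition is taken against control wells and time-zero plates.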

SF-268 = assay: Growth inhibition of human SF268 cells at 10^-5 M after 48 hrs by Sulforhodamine B assay relative to control; conditions: SF-268, 48 h, read-out: GI; procedure, shortened: as §1
A498 = assay: Growth inhibition of human A498 cells at 10^-5 M after 48 hrs by Sulforhodamine B assay relative to control; conditions: A498, 48 h, read-out: GI; procedure, shortened: as §2
PC-3 = assay: Growth inhibition of human PC3 cells at 10^-5 M after 48 hrs by Sulforhodamine B assay relative to control; conditions: PC-3, 48 h, read-out: GI; procedure, shortened: as §1
SW-620 = assay: Growth inhibition of human SW620 cells at 10^-5 M after 48 hrs by Sulforhodamine B assay relative to control; conditions: SW-620, 48 h, read-out: GI; procedure, shortened: as §1
HL-60(TB) = assay: Growth inhibition of human HL-60(TB) cells at 10^-5 M after 48 hrs by Sulforhodamine B assay relative to control; conditions: HL-60, 48 h, read-out: GI
Procedure, shortened: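 First-stage single-dose screen at 10⁻⁵ M. Cells pre-incubated 24 h at 37 °C, 5% CO2, then exposed to drug for 48 h. Settled cells fixed with TCA (final 16%), SRB-stained and read at 515 nm. Percentage growth inhibition is derived from treated, untreated control and time-zero absorbances.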

HT-29 = assay: Growth inhibition of human HT-29 cells at 10^-5 M after 48 hrs by Sulforhodamine B assay relative to control; conditions: HT-29, 48 h, read-out: GI; procedure, shortened: as §2
SNB-75 = assay: Growth inhibition of human SNB75 cells at 10^-5 M after 48 hrs by Sulforhodamine B assay relative to control; conditions: SNB-75, 48 h, read-out: GI; procedure, shortened: as §1
SF-295 = assay: Growth inhibition of human SF295 cells at 10^-5 M after 48 hrs by Sulforhodamine B assay relative to control; conditions: SF-295, 48 h, read-out: GI; procedure, shortened: as §1
RPMI-8226 = assay: Growth inhibition of human RPMI8226 cells after 48 hrs by Sulforhodamine B assay; conditions: RPMI-8226, 48 h
Procedure, shortened: (§3)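 Cells were preincubated 24 h at 37 °C, 5% CO2, and a time-zero plate was TCA-fixed. Five concentrations were made by serial dilution from a DMSO stock (400-fold the top concentration) and incubated 48 h. Adherent cells were fixed with 10% final TCA and suspension cells with 16%. Plates were stained with 0.4% SRB and read at 515 nm. GI50 is the concentration giving 50% reduction in net protein increase versus control.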

SF-539 = assay: Growth inhibition of human SF539 cells after 48 hrs by Sulforhodamine B assay; conditions: SF-539, 48 h; procedure, shortened: as §3
NCI-H226 = assay: Growth inhibition of human NCI-H226 cells after 48 hrs by Sulforhodamine B assay; conditions: NCI-H226, 48 h; procedure, shortened: as §3
IGROV-1 = assay: Growth inhibition of human IGROV1 cells after 48 hrs by Sulforhodamine B assay; conditions: IGROV-1, 48 h
Procedure, shortened: (§4)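 Five-concentration SRB assay using 10-fold or ½-log serial dilutions from a DMSO stock. Exposure is 48 h at 37 °C in 5% CO2 after 24 h preincubation. TCA fixation is followed by SRB staining and a reading at 515 nm. Percentage growth is computed from time-zero, control and treated absorbances. GI50 is the concentration where [(Ti−Tz)/(C−Tz)]×100 = 50, read from the plot against log concentration.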

MDA-MB-468 = assay: Growth inhibition of human MDA-MB-468 cells after 48 hrs by Sulforhodamine B assay; conditions: MDA-MB-468, 48 h; procedure, shortened: as §3
A549 = assay: Growth inhibition of human A549/ATCC cells after 48 hrs by Sulforhodamine B assay; conditions: A549, 48 h; procedure, shortened: as §4
UACC-62 = assay: Growth inhibition of human UACC62 cells after 48 hrs by Sulforhodamine B assay; conditions: UACC-62, 48 h
Procedure, shortened: (§5)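 Five-concentration stage in the […]-cell-line panel, using 10-fold or ½-log serial dilutions made from a DMSO stock (400-fold). Cells were preincubated 24 h at 37 °C, then drug-exposed 48 h. A time-zero plate was fixed with TCA at dosing, adherent cells were fixed with cold TCA (10% final), and protein was stained with SRB, absorbance 515 nm. GI50 was where [(Ti−Tz)/(C−Tz)]×100 = 50, from the percent growth vs log concentration plot, expressed as log10 GI50.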

NCI-H322M = assay: Growth inhibition of human NCI-H322M cells after 48 hrs by Sulforhodamine B assay; procedure, shortened: as §3
UO-31 = assay: Growth inhibition of human UO31 cells after 48 hrs by Sulforhodamine B assay; conditions: UO-31, 48 h; procedure, shortened: as §5
MCF7 = assay: Growth inhibition of human MCF7 cells after 48 hrs by Sulforhodamine B assay; conditions: MCF7, 48 h; procedure, shortened: as §4
CCRF-CEM = assay: Growth inhibition of human CCRF-CEM cells after 48 hrs by Sulforhodamine B assay; procedure, shortened: as §4
M14 = assay: Growth inhibition of human M14 cells after 48 hrs by Sulforhodamine B assay; conditions: M14, 48 h; procedure, shortened: as §4
K562 = assay: Growth inhibition of human K562 cells after 48 hrs by Sulforhodamine B assay; conditions: K562, 48 h; procedure, shortened: as §4
UACC-257 = assay: Growth inhibition of human UACC257 cells after 48 hrs by Sulforhodamine B assay; conditions: UACC-257, 48 h; procedure, shortened: as §5
MDA-MB-231 = assay: Growth inhibition of human MDA-MB-231 cells after 48 hrs by Sulforhodamine B assay; conditions: MDA-MB-231, 48 h; procedure, shortened: as §4
HOP-62 = assay: Growth inhibition of human HOP62 cells after 48 hrs by Sulforhodamine B assay; conditions: HOP-62, 48 h; procedure, shortened: as §4
TK-10 = assay: Growth inhibition of human TK10 cells after 48 hrs by Sulforhodamine B assay; conditions: TK-10, 48 h; procedure, shortened: as §5
NCI-H522 = assay: Growth inhibition of human NCI-H522 cells after 48 hrs by Sulforhodamine B assay; conditions: NCI-H522, 48 h; procedure, shortened: as §3

SMILES	inhibition of growth at 10 µM (OVCAR-5)	inhibition of growth at 10 µM (OVCAR-3)	inhibition of growth at 10 µM (DU-145)	inhibition of growth at 10 µM (SF-268)	inhibition of growth at 10 µM (A498)	inhibition of growth at 10 µM (PC-3)	inhibition of growth at 10 µM (SW-620)	inhibition of growth at 10 µM (HL-60(TB))	inhibition of growth at 10 µM (HT-29)	inhibition of growth at 10 µM (SNB-75)	inhibition of growth at 10 µM (SF-295)	also measured
Clc1nc(-c2ccncc2)nc2sc3c(c12)CCCCCC3	-5.24%	-5.97%	8.02%	0.85%	37.2%	0.63%	-3.44%	3.12%	-1.58%	9.59%		
c1ccc(N2CCN(c3nc(-c4ccncc4)nc4sc5c(c34)CCCCCC5)CC2)cc1	1.59%	7.59%	-4.95%	-1.33%	4.79%	5.9%	-9.11%	2.53%	12.8%	-23.8%	6.51%	
c1cc(-c2nc(N3CCOCC3)c3c4c(sc3n2)CCCCCC4)ccn1	-1.32%	15.4%	1.4%	4.06%	33.7%	35.4%	-9.82%	24.6%	17.6%	0.97%	19.5%	
c1ccc(-c2nc(N3CCOCC3)c3c4c(sc3n2)CCCCCC4)nc1												GI50 (RPMI-8226): 2.14 µM; GI50 (SF-539): 12.9 µM; GI50 (NCI-H226): 5.01 µM; GI50 (IGROV-1): 3.16 µM; GI50 (MDA-MB-468): 4.17 µM; GI50 (A549): 3.55 µM; GI50 (UACC-62): 3.47 µM; GI50 (NCI-H322M): 5.5 µM; GI50 (UO-31): 1.17 µM; GI50 (MCF7): 3.02 µM; GI50 (CCRF-CEM): 3.55 µM; GI50 (M14): 4.17 µM; GI50 (K562): 3.47 µM; GI50 (UACC-257): 11 µM; GI50 (MDA-MB-231): 7.41 µM; GI50 (HOP-62): 9.55 µM; GI50 (TK-10): 9.33 µM; GI50 (NCI-H522): 5.89 µM
c1ccc(N2CCN(c3nc(-c4ccccn4)nc4sc5c(c34)CCCCCC5)CC2)cc1	36.8%	27%	21.1%	20.4%	38.4%	54%	24%		42%	9.19%	54.8%	
CN1CCN(c2nc(-c3ccccn3)nc3sc4c(c23)CCCCCC4)CC1	2.04%	-5.6%	-11.6%	-1.9%	34.8%	15.3%	-1.34%	4.37%	5.9%	14.4%	13.8%	
